# Source: paper PMC10079166 (Journal of medicinal chemistry, 2019)
# “Also recorded” adds a separate entry of the source. Read-outs that look alike come from different tables or passages of the source. Non-standard residues stand in square brackets, D forms with d. Residues, ends and D or L forms follow the SMILES beside them. dPhe(4-guanidino) = N=C(N)Nc1ccc(C[C@@H](N)C(=O)O)cc1
# What was measured:
# human MRGPRX1 [1] = target: T1, human MRGPRX1 (Homo sapiens, UniProt Q96LB2); assay type: cell-based; details: for agonist type at human MRGPRX1: HTS hits, FLIPR calcium 4 Assay Kit; for ligand efficiency (LE): human MRGPRX1 agonists; for fold decrease in agonist potency as compared to 5a: relative to 5a; for agonist activity at MRGPRX1: at concentrations up to 100 μM
# T1 sequence (Q96LB2 whole entry): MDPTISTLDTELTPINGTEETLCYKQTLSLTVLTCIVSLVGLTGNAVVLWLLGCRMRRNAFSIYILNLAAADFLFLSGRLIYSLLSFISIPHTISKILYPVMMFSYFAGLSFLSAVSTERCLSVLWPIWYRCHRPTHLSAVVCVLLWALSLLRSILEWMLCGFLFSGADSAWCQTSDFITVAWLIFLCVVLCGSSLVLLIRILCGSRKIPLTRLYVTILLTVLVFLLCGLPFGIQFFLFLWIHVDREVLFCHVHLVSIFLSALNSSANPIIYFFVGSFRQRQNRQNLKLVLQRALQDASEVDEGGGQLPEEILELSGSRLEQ
# Procedure, shortened: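 HEK293 cells stably expressing human MrgprX1 were plated at 25,000 cells/well and grown 2 days. They were loaded with 2 μM Fluo 4AM and 1% Trypan Red in HBSS for 50 min at 37°C, then equilibrated 10 min at room temperature. Serial dilutions in HBSS were added, with BAM 8–22 as positive and HBSS as negative control. FLIPR imaging ran 2 min; read-out was maximum minus minimum fluorescence.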
# [2] = system: HVA Ca2+ currents in human MRGPRX1-expressing DRG neurons; assay type: cell-based, mouse; details: DRG neurons from MrgprX1 mice
# human MRGPRX1 [3] = target: T1, human MRGPRX1; details: cited from earlier work
# mouse MRGPRC11 [4] = target: T2, mouse MRGPRC11 (Mus musculus, UniProt Q8CIP3); details: cited from earlier work
# T2 sequence (Q8CIP3 1-322): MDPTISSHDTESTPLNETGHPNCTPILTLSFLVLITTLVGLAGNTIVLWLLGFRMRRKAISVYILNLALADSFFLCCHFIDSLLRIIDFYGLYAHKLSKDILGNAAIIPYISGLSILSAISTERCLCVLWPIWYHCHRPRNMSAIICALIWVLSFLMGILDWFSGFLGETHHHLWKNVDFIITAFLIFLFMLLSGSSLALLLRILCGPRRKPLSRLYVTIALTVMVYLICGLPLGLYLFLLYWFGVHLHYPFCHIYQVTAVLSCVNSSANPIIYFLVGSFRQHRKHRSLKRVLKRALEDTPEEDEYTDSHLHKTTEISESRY
# neuropathic pain = details: rodent models of neuropathic pain; cited from earlier work
# rat MRGPRC = details: cited from earlier work
# [5] = Metabolic stability in mouse liver microsomes; assay type: in vitro ADME
# mouse MRGPRC11 [6] = target: T2, mouse MRGPRC11; assay: Agonist activity at mouse MRGPRC11; assay type: cell-based; details: even at concentration of 40 μM
# [7] = system: δ-, μ- and κ-opioid receptors; assay: Selectivity of MRGPRX1 agonists over opioid receptors; assay type: binding; details: MRGPRX1 versus δ-
# [8] = system: mechanical and thermal hyperalgesia; details: intrathecal (spinal cord) injection, mice; cited from earlier work
# [9] = system: mechanical and thermal hyperalgesia; details: intrathecal (spinal cord) injection, rats; cited from earlier work
molecule,measurement,setting,value
"COc1cc(CNc2ccc(C(=N)N)cc2)ccc1OCc1ccccc1 [Compound 5a, 4-(4-(Benzyloxy)-3-methoxybenzylamino)benzimidamide]",agonist type at human MRGPRX1,human MRGPRX1 [1],full agonists
same,ligand efficiency (LE),human MRGPRX1 [1],0.32–0.33
same,inhibitory effect on HVA Ca2+ currents,[2]; bath application of 10 μM,inhibited HVA Ca^2+ currents
NC(=O)[C@H](Cc1ccccc1)NC(=O)[C@H](N)Cc1ccc(N=C(N)N)cc1 [JHU-58] (H-[dPhe(4-guanidino)]-Phe-NH2),agonist activity at human MRGPRX1,human MRGPRX1 [3]; introduction,negligible agonist activity
same,agonist activity at mouse MRGPRC11,mouse MRGPRC11 [4],full agonist activity
same,analgesic effects,neuropathic pain,exhibits analgesic effects
same,agonist activity at rat MRGPRC,rat MRGPRC,full agonist activity
"COc1cc(CNc2cccc(C(=N)N)c2)ccc1OCc1ccccc1 [Compound 5b, 3-(4-(Benzyloxy)-3-methoxybenzylamino)benzimidamide]",fold decrease in agonist potency as compared to 5a,human MRGPRX1 [1],6 fold
"COc1cc(CNc2ccccc2C(=N)N)ccc1OCc1ccccc1 [Compound 5c, 2-(4-(Benzyloxy)-3-methoxybenzylamino)benzimidamide]",agonist activity at MRGPRX1,human MRGPRX1 [1],negligible agonist activity
same,fold decrease in agonist potency as compared to 5a,human MRGPRX1 [1],> 100 fold
same,inhibitory effect on HVA Ca2+ currents,[2]; bath application of 10 μM,no inhibitory effects
"CCCCS(=O)(=O)Nc1cc(C)ccc1Oc1ccc(C(=N)N)cc1 [Compound 11a, 4-(2-(Butylsulfonamido)-4-methylphenoxy)benzimidamide]",agonist type at human MRGPRX1,human MRGPRX1 [1],full agonists
same,ligand efficiency (LE),human MRGPRX1 [1],0.32–0.33
"COc1cc(CNc2ccc(C(=N)N)cc2)ccc1OCc1cccnc1 [Compound 5d, 4-(3-Methoxy-4-(pyridin-3-ylmethoxy)benzylamino)benzimidamide]",fold decrease in agonist potency as compared to 5a,human MRGPRX1 [1],10 fold
"COc1ccccc1S(=O)(=O)Nc1ccc(C)cc1Oc1ccc2sc(N)nc2c1 [Compound 19, N-(2-(2-Aminobenzo[d]thiazol-5-yloxy)-4-methylphenyl)-2-methoxybenzenesulfonamide]",agonist activity at MRGPRX1,human MRGPRX1 [1],negligible agonist activity; also recorded: no agonist activity
"COc1ccccc1S(=O)(=O)Nc1ccc(C)cc1Oc1ccc2c(N)nccc2c1 [Compound 16, N-(2-(1-Aminoisoquinolin-6-yloxy)-4-methylphenyl)-2-methoxybenzenesulfonamide]",half-life,[5],< 15 min
same,activity against mouse MRGPRC11,mouse MRGPRC11 [6],inactive
same,selectivity over all three opioid receptors,[7],≥ 50 fold
BAM8-22,effect on mechanical and thermal hyperalgesia,[8],attenuate both mechanical and thermal hyperalgesia
same,agonist activity at human MRGPRX1,human MRGPRX1 [3],full agonist activity
same,effect on mechanical and thermal hyperalgesia,[9],attenuate both mechanical and thermal hyperalgesia
same,agonist activity at mouse MRGPRC11,mouse MRGPRC11 [4],full agonist activity
same,inhibitory effect on HVA Ca2+ currents,[2]; bath application of 5 μM,inhibited HVA Ca^2+ currents
same,agonist activity at rat MRGPRC,rat MRGPRC,full agonist activity
